Source: the array DNA melting data of Ke et al. (doi:10.1101/2024.01.08.574731)

Assays:
[1] = folding enthalpy; higher = less favourable; fluorescence melt of hairpins on a sequencing array, two-state fit; details: sodium 0.088 M
Procedure, shortened: (§1)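 Melting temperature and folding enthalpy were obtained by bootstrapped two-state fitting. Fits used Cy3 fluorescence of library hairpins with annealed Cy3 and quencher oligos on a sequenced MiSeq flow cell, imaged in 50 mM Na-HEPES pH 8.0, 25 mM NaCl in 2.5 °C steps up to 60 °C and normalised to pre-quench Cy3 and control constructs. Four replicates were combined by inverse-variance weighting, and fitted temperatures were raised by 9.35 °C to match UV melts.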

[2] = melting temperature; fluorescence melt of hairpins on a sequencing array, two-state fit, raised by 9.35 °C to match UV melts; details: sodium 0.088 M
Procedure, shortened: as §1

Sequence	folding enthalpy [1] [kcal/mol]	Tm [2] [°C]
CGCATGAAAATGCG (((((....)))))	-24.9	67.6
CGCCCACGGAAACGTGCG (((..(((....))))))	-12.3	37.1
CGCCCCCGGAAACGGGCG (((..(((....))))))	-13.8	54.3
CGCCCGGAAACGGACGCG ((((((....)))..)))	-12.2	50.2
CGCCCGGAAACGGAGGCG ((((((....)))..)))	-32.5	53.8
CGCCCGGAAACGGGGGCG ((((((....)))..)))	-12.5	68.6
CGCCCGGAAACGGTGGCG ((((((....)))..)))	-28.6	54.9
CGCCGCGGAAACGCCGCG (((.(((....))).)))	-14.9	63.6
CGCGAACGGAAACGTGCG (((..(((....))))))	-47.6	49.6
CGCGCGGAAACGCAGGCG ((((((....)))..)))	-28.6	57.2
CGCGCGGAAACGCGAGCG ((((((....)))..)))	-12.1	60.7
CGCGCGGAAACGCTGCG ((((((....))).)))	-26.9	57.1
CGCGCTCGGAAACGAGCG (((..(((....))))))	-7.49	67.6
CGCGGAAAAACAACAACCGCG ((.................))	-25.1	44.5
CGCGGAAAAACAACCGCG ((..............))	-26.4	49.8
CGCGGAAATCTCCGCG ((((((....))))))	-40.2	62.2
CGCGGAAATGTCCGCG ((((((....))))))	-32.5	69.1
CGCGGAACAATCCGCG ((((((....))))))	-37	61.5
CGCGGAACAGTCCGCG ((((((....))))))	-33.1	67.2
CGCGGAACATTCCGCG ((((((....))))))	-35.9	65.3
CGCGGAACCGTCCGCG ((((((....))))))	-31.9	68.4
CGCGGAACGCTCCGCG ((((((....))))))	-28.9	57.4
CGCGGAAGACTCCGCG ((((((....))))))	-41.6	62.8

Sequence	folding enthalpy [1] [kcal/mol]	Tm [2] [°C]
CGCGGAAGAGTCCGCG ((((((....))))))	-36	62.6
CGCGGAAGCGTCCGCG ((((((....))))))	-13.4	53.2
CGCGGACAGTCCGCG ((((((...))))))	-32.6	65.6
CGCGGACCGTCCGCG ((((((...))))))	-29	68.9
CGCGGACGTTTCCGCG ((((((....))))))	-31.9	69.2
CGCGGACTAATCCGCG ((((((....))))))	-38.3	65.9
CGCGGACTCCTCCGCG ((((((....))))))	-37.2	68.9
CGCGGACTGCTCCGCG ((((((....))))))	-39.8	62.4
CGCGGAGCGTCCGCG ((((((...))))))	-7.62	68.1
CGCGGATAGTCCGCG ((((((...))))))	-40.8	63.6
CGCGGATCGCTCCGCG ((((((....))))))	-28.6	69.2
CGCGGATGGCTCCGCG ((((((....))))))	-30.6	68.9
CGCGTCGGAAACGATGCG (((.(((....))).)))	-54.9	62.4
CGCGTTCGGAAACGAGCG (((..(((....))))))	-19.6	48.5
CGCTCCCGGAAACGGGCG (((..(((....))))))	-15.3	42.7
CGCTCGGAAACGAGGCG ((((((....))).)))	-30.6	53.2
CGCTGGAAACAGCG (((((....)))))	-31.2	66.2
CGCTTCGGAAACGACGCG (((.(((....))).)))	-48.8	51.5
CGGAACGGAAACGTCCCG (((.(((....))).)))	-36.3	47.1
CGGAACGGAAACGTGCCG (((.(((....))).)))	-44.3	56
CGGACCGGAAACGGCCG (((.(((....))))))	-28.9	56
CGGACGGAAACGTAGCCG ((((((....)))..)))	-23.6	33.4
CGGACGGAAACGTCCCG ((((((....))).)))	-10.8	50.7

Sequence	folding enthalpy [1] [kcal/mol]	Tm [2] [°C]
CGGACGGAAACGTTGCCG ((((((....)))..)))	-15.7	37.8
CGGATACGGAAACGTCCG (((..(((....))))))	-18.6	40.4
CGGCCCGGAAACGGCCG (((.(((....))))))	-31	63.7
CGGCCGGAAACGGACCCG ((((((....)))..)))	-12.1	38.8
CGGCCGGAAACGGTTCCG ((((((....)))..)))	-21.6	41.1
CGGCGACGGAAACGTCCG (((..(((....))))))	-17.4	38.5
CGGCGCCGGAAACGGCCG (((..(((....))))))	-8.91	54.8
CGGCTACGGAAACGTCCG (((..(((....))))))	-13.3	36.6
CGGCTGCGGAAACGCCCG (((..(((....))))))	-18.5	44.2
CGGGACGGAAACGTCCG (((.(((....))))))	-12.9	57.9
CGGGACGGAAACGTTCCG (((.(((....))).)))	-37.8	59.4
CGGGCGGAAACGCCACCG ((((((....)))..)))	-9.3	42.4
CGGGCGGAAACGCCCCG ((((((....))).)))	-8.53	59.6
CGGGCGGAAACGCGCCG ((((((....))).)))	-16.6	55.5
CGGGGCCGGAAACGGCCG (((..(((....))))))	-4.87	53.8
CGGGTCCGGAAACGGCCG (((..(((....))))))	-14.3	47.5
CGGGTTCGGAAACGACCG (((..(((....))))))	-19.9	39.4
CGGTCACGGAAACGTCCG (((..(((....))))))	-10.3	38.7
CGGTCGGAAACGAAGCCG ((((((....)))..)))	-24.1	38.1
CGGTCGGAAACGATGCCG ((((((....)))..)))	-22.1	38.6
CGGTGACGGAAACGTCCG (((..(((....))))))	-12	44.3
CGGTGCGGAAACGCCCG (((.(((....))))))	-30.8	58
CGGTGGAAACACCG (((((....)))))	-26.1	68

Sequence	folding enthalpy [1] [kcal/mol]	Tm [2] [°C]
CGTAAACGGAAACGTACG (((..(((....))))))	-23.5	34.8
CGTAACGGAAACGTACG (((.(((....))))))	-31	44.3
CGTACCGGAAACGGGACG (((.(((....))).)))	-36.4	64.8
CGTACGCGGAAACGCACG (((..(((....))))))	-13.5	40.7
CGTACGGAAACGTACACG ((((((....)))..)))	-11.5	39.9
CGTACGGAAACGTCTACG ((((((....)))..)))	-14.7	30.7
CGTACGGAAACGTGACG ((((((....))).)))	-25.9	41.1
CGTACGGAAACGTGGACG ((((((....)))..)))	-15.1	35.2
CGTACGGAAACGTTGACG ((((((....)))..)))	-16.5	36.3
CGTAGACGGAAACGTACG (((..(((....))))))	-16.7	36.9
CGTAGCGGAAACGCAACG (((.(((....))).)))	-29.5	53
CGTAGCGGAAACGCGACG (((.(((....))).)))	-31	59.1
CGTAGGAAACTACG (((((....)))))	-21	48.2
CGTATACGGAAACGTACG (((..(((....))))))	-27.7	33
CGTATCCGGAAACGGACG (((..(((....))))))	-13.8	32.5
CGTATCGGAAACGACACG (((.(((....))).)))	-31.2	42.6
CGTATCGGAAACGAGACG (((.(((....))).)))	-35.2	53.3
CGTCCGGAAACGGCGACG ((((((....)))..)))	-13.6	46.7
CGTCCGGAAACGGGACG ((((((....))).)))	-30.4	55.8
CGTCCGGAAACGGGGACG ((((((....)))..)))	-25	48.3
CGTCCGGAAACGGTGACG ((((((....)))..)))	-21.9	41
CGTCGCCGGAAACGGACG (((..(((....))))))	-17.8	47.1
CGTCTTCGGAAACGAACG (((..(((....))))))	-11.3	29.8
